Results from ChEMBL document CHEMBL1141363, “Synthesis and evaluation of novel heterocyclic MMP inhibitors” (Bioorg Med Chem Lett, 2007).

Tests used:
[1] = molecular target: Matrix metalloproteinase-9 (Homo sapiens, UniProt P14780); experiment: Inhibition of MMP9
Outline: (§1)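 Catalytic domains used at final levels of 85 nM (MMP-1), 24 nM (MMP-2), 18 nM (MMP-9) and 84 nM (MMP-12). Each enzyme was premixed with compound (serial 1:2 dilutions, 150 to 1.2) for 30 min at 37 °C. Substrate was added in 50 mM Hepes with 5 mM CaCl2 and 0.05% w/w Brij-35, pH 7.5, then incubated 30 min. Fluorescence read at ex 328/em 393 nm over 45 min, every 50 s.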

[2] = molecular target: 72 kDa type IV collagenase (Homo sapiens, UniProt P08253); experiment: Inhibition of MMP2; outline: as §1
72 kDa type IV collagenase, sequence (P08253 whole entry): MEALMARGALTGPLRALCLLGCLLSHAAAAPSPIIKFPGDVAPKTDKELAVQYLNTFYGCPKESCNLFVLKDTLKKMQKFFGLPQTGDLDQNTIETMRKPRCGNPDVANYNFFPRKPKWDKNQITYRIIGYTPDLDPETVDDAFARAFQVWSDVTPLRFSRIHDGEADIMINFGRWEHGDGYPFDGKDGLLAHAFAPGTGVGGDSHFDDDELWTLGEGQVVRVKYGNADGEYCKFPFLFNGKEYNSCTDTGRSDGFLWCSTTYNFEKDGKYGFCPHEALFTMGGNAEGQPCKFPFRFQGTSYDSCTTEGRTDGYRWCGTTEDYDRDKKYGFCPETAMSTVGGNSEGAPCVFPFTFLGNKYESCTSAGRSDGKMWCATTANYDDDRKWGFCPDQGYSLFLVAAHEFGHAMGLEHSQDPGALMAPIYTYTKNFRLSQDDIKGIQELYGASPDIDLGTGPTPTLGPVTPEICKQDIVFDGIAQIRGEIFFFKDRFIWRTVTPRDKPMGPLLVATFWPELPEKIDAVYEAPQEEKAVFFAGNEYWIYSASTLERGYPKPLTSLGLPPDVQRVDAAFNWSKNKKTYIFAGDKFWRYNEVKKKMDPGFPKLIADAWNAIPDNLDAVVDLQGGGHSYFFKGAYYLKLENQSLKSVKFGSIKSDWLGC

[3] = molecular target: Macrophage metalloelastase (Homo sapiens, UniProt P39900); experiment: Inhibition of MMP12; outline: as §1
Macrophage metalloelastase, sequence (P39900 whole entry): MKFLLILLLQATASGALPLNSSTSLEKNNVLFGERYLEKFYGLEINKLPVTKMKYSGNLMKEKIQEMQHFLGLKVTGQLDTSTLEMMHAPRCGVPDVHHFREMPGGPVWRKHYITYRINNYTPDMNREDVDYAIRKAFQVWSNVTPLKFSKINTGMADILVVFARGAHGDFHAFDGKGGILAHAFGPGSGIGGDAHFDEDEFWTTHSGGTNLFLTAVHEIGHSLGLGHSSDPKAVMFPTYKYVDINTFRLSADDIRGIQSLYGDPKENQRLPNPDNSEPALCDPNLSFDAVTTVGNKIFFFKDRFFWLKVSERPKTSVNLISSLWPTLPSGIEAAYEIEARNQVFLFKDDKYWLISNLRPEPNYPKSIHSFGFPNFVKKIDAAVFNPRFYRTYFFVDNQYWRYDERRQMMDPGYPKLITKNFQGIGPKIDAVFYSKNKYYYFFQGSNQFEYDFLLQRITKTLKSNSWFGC

Interstitial collagenase = molecular target: T1, Interstitial collagenase (Homo sapiens, UniProt P03956); experiment: Inhibition of MMP1; outline: as §1
T1 sequence (P03956 whole entry): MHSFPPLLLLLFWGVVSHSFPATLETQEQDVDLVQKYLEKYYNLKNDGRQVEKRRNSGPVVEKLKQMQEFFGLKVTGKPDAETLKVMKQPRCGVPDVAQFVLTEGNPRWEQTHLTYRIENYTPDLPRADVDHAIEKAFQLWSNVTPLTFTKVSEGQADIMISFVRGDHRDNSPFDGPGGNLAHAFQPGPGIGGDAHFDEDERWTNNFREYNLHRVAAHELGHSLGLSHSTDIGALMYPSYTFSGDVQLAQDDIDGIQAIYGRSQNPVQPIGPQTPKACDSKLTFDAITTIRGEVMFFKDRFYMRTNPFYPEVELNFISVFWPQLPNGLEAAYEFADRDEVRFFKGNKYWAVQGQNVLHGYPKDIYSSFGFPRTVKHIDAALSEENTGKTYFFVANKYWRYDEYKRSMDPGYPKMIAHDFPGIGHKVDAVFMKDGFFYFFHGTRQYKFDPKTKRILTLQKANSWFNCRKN

Matrix metalloproteinase-9, sequence (P14780 whole entry, the tested form may be a part): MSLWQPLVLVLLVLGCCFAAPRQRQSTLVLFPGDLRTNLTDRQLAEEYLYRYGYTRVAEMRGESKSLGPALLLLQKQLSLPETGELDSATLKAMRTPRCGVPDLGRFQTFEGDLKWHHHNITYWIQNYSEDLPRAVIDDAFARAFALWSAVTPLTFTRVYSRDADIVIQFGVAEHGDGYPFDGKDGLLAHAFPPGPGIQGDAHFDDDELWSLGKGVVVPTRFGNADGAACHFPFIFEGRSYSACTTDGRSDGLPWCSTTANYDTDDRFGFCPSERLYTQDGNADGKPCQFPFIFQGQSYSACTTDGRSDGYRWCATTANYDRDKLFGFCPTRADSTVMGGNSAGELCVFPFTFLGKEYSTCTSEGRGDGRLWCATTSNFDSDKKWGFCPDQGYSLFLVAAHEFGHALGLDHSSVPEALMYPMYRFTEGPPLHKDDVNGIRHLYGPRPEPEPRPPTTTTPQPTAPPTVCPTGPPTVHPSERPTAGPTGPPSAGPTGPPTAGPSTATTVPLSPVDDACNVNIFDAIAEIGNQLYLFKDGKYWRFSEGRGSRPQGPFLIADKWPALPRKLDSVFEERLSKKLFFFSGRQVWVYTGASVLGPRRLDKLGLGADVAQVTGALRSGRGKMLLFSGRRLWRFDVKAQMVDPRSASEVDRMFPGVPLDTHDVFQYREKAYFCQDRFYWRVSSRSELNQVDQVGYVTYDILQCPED

SMILES | IC50 [1] [µM] | IC50 [2] [µM] | IC50 [3] [µM] | IC50 (Interstitial collagenase) [µM]
O=C(OCc1cccc(Oc2ccccc2)c1)c1cccc(S)n1 | 75 | 46 | 71 | 78
O=C(OCCCCOc1ccccc1)c1cccc(S)n1 | 83 | 63 | 78 | 138
O=C(OCc1ccc(C(F)(F)F)cc1)c1cccc(=S)[nH]1 | 141 | 125 | 94 | > 150
c1ccc(CCCn2nnc(Cc3cccnc3)n2)cc1 | > 150 | > 150 | > 150 | > 150
CC(C)=CCOC(=O)c1cccc(=O)[nH]1 | 69 | 72 | 67 | 37
O=C(Oc1cccc2ccccc12)c1cccc(=O)[nH]1 | 109 | 109 | 111 | 115
O=C(OCc1cccc(F)c1)c1cccc(S)n1 | 107 | 124 | 151 | 119
CCCCCCCn1cc(C2=NCCO2)nn1 | > 150 | > 150 | > 150 | > 150
Cc1cccc(COC(=O)c2cccc(S)n2)c1 | 7 | 7 | 70 | > 150
CC(C)OC(=O)c1cccc(=O)[nH]1 | 67 | 67 | 67 | 31
c1ccc(CCn2cc(C3=NCCO3)nn2)cc1 | > 150 | > 150 | > 150 | > 150
O=C(OC1CCC1)c1cccc(=O)[nH]1 | 62 | 66 | 51 | 25
O=C(Oc1ccsc1)c1cccc(=O)[nH]1 | 67 | 65 | 62 | 39
COc1cccc(COC(=O)c2cccc(=O)[nH]2)c1 | 88 | 70 | 69 | 69
O=C(OCc1c(F)cccc1F)c1cccc(=S)[nH]1 | 101 | 66 | 127 | 92
O=C(OCc1cccc(Oc2ccccc2)c1)c1cccc(=O)[nH]1 | > 150 | > 150 | 118 | 68
O=C(OCc1ccc(C(F)(F)F)cc1)c1cccc(=O)[nH]1 | 101 | 112 | 64 | 24
O=C(OCc1ccccc1Br)c1cccc(=O)[nH]1 | 59 | 57 | 44 | 19
Cc1ccc(COC(=O)c2cccc(=S)[nH]2)cc1 | 119 | 98 | 81 | > 150
O=C(OCCCCOc1ccccc1)c1cccc(=O)[nH]1 | 94 | 90 | 82 | 67
c1ccc(Cn2cc(C3=NCCO3)nn2)cc1 | > 150 | > 150 | > 150 | > 150
O=C(OCc1ccc(F)cc1)c1cccc(S)n1 | 120 | 108 | 112 | 120
O=C(OCc1cc(F)ccc1F)c1cccc(S)n1 | 140 | 79 | 17 | 114
O=C(OC1CCCCC1)c1cccc(=O)[nH]1 | 94 | 101 | 71 | 32
O=C(OCCc1ccccc1)c1cccc(=O)[nH]1 | 81 | 69 | 68 | 47
O=C(OCc1ccc(Cl)cc1)c1cccc(S)n1 | 112 | 96 | 115 | 126
O=C(OCc1cccc(Cl)c1)c1cccc(=O)[nH]1 | 67 | 5 | 46 | 25
O=C(OCc1cccc(Br)c1)c1cccc(=O)[nH]1 | 67 | 68 | 31 | 22
O=C(OCCc1ccccc1)c1cccc(=S)[nH]1 | 107 | 119 | 117 | 120
